According to ChEMBL document CHEMBL1649443, “Novel S-adenosylmethionine decarboxylase inhibitors for the treatment of human African trypanosomiasis” (Antimicrob Agents Chemother, 2009):
The source made the active and inactive calls.

Key:
[1] = tested on: Trypanosoma brucei brucei; test: Antiparasitic activity against Trypanosoma brucei brucei LAB 110 EATRO infected in mouse assessed as mean survival days at 2 mg/kg, ip qd for 4 days administered on 1st day of infection and measured through day 40 post infection; format: functional; details: route intraperitoneal
Outline: (§1)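 Mice in groups of five, infected i.p. on day 0 with 2.5 × 10^5 T. b. brucei LAB 110 EATRO parasites; i.p. dosing began day 1. Parasitemia checked twice weekly by microscopy of at least 20 fields of wet blood smears through day 40, with animals considered cured only when clear through day 40.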

[2] = tested on: Trypanosoma brucei brucei; test: Antiparasitic activity against Trypanosoma brucei brucei LAB 110 EATRO infected in mouse assessed as parasitemia cure incidence at 2 mg/kg, ip qd for 4 days administered on 1st day of infection and measured through day 40 post infection; format: functional, organism-based; design: dose 2 mg/kg
CYP2C9 = CYP2C9 (Homo sapiens, UniProt P11712); test: Inhibition of human cytochrome P450 2C9; details: human
[3] = AUC in rat at 3 mg/kg, iv; format: ADME, organism-based; design: dose 3 mg/kg, route intravenous; details: plasma
Rattus norvegicus [4] = test: Half life in rat at 3 mg/kg, iv; format: ADME, organism-based; design: dose 3 mg/kg, route intravenous; details: in vivo
[5] = tested on: Trypanosoma brucei brucei; test: Antiparasitic activity against Trypanosoma brucei brucei LAB 110 EATRO infected in mouse assessed as parasitemia cure incidence at 50 mg/kg/day, ip qd for 7 days administered on 1st day of infection and measured through day 40 post infection; format: functional, organism-based
[6] = Metabolic stability in human liver microsomes assessed as intrinsic clearance up to 45 mins by LC/MS/MS analysis; format: ADME, Microsome
[7] = Metabolic stability in rat hepatocytes assessed as intrinsic clearance up to 45 mins by LC/MS/MS analysis; format: ADME, cell-based, Liver, Hepatocyte
CYP3A4 = CYP3A4 (Homo sapiens, UniProt P08684); test: Inhibition of human cytochrome P450 3A4; details: human
[8] = Metabolic stability in human hepatocytes assessed as intrinsic clearance up to 45 mins by LC/MS/MS analysis; format: ADME, cell-based, Liver, Hepatocyte
[9] = Kinetic solubility in phosphate-buffered saline at pH 7.4 after 16 to 24 hrs by UV spectrophotometry
CYP2D6 = CYP2D6 (Homo sapiens, UniProt P10635); test: Inhibition of human cytochrome P450 2D6; details: human
[10] = tested on: Trypanosoma brucei rhodesiense; test: Antiparasitic activity against Trypanosoma brucei rhodesiense STIB 900 clone after 72 hrs by Alamar blue assay; format: functional, organism-based; details: STIB 900, 72 h
[11] = Protein binding in mouse plasma at pH 7.4 after 4 hrs; format: ADME, cell-free; details: read-out: PPB (converted)
[12] = tested on: Trypanosoma brucei brucei; test: Antiparasitic activity against Trypanosoma brucei brucei STIB 795 infected in mouse assessed as mean survival days at 50 mg/kg, ip qd for 4 days administered on 3rd day of infection (reference value: 6.75 days); format: functional; details: route intraperitoneal
[13] = Half life in rat at 10 mg/kg, po; format: ADME, organism-based; design: dose 10 mg/kg, route oral; details: in vivo
Outline: (§2)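 Rat groups of six, split into two subgroups to limit blood collections, dosed i.v. or p.o. Blood sampled at 15 min, 30 min, 2 h, 4 h, 8 h and 24 h. Drug levels measured by LC-MS-MS. Two separate rat studies were run.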

[14] = AUC in mouse blood at 50 mg/kg, ip administered as single dose; format: ADME, organism-based; design: dose 50 mg/kg, route intraperitoneal
[15] = tested on: Trypanosoma brucei brucei; test: Antiparasitic activity against Trypanosoma brucei brucei LAB 110 EATRO infected in mouse assessed as mean survival days at 50 mg/kg/day, ip administered on 1st day of infection and measured through day 40 post infection; details: route intraperitoneal
[16] = Oral bioavailability in rat at 10 mg/kg, po; format: ADME, organism-based; details: in vivo; outline: as §2
[17] = Cmax in mouse brain at 50 mg/kg, ip administered as single dose; format: ADME, organism-based; design: dose 50 mg/kg, route intraperitoneal
[18] = Metabolic stability in rat liver microsomes assessed as intrinsic clearance up to 45 mins by LC/MS/MS analysis; format: ADME, Microsome
in vivo = details: mouse, brain, ip, 50 mg/kg
[19] = Half life in mouse at 50 mg/kg, ip administered as single dose; format: ADME, organism-based; design: dose 50 mg/kg, route intraperitoneal; details: in vivo
[20] = tested on: Trypanosoma brucei brucei; test: Antiparasitic activity against Trypanosoma brucei brucei LAB 110 EATRO infected in mouse assessed as parasitemia cure incidence at 50 mg/kg/day, ip administered on 1st day of infection and measured through day 40 post infection
[21] = Permeability of the compound after 4 hrs by PAMPA assay; format: ADME; details: read-out: permeability
[22] = Tmax in rat at 10 mg/kg, po; format: ADME, organism-based; design: dose 10 mg/kg, route oral; details: in vivo; outline: as §2
[23] = AUC in mouse brain at 50 mg/kg, ip administered as single dose; format: ADME, organism-based; design: dose 50 mg/kg, route intraperitoneal
Rattus norvegicus [24] = test: Volume of distribution at steady state in rat at 3 mg/kg, iv; format: ADME, organism-based; design: dose 3 mg/kg, route intravenous; details: in vivo
[25] = Cmax in mouse blood at 50 mg/kg, ip administered as single dose; format: ADME, organism-based; design: dose 50 mg/kg, route intraperitoneal
[26] = tested on: Trypanosoma brucei brucei; test: Antiparasitic activity against Trypanosoma brucei brucei LAB 110 EATRO infected in mouse assessed as mean survival days at 50 mg/kg/day, ip qd for 7 days administered on 1st day of infection and measured through day 40 post infection; format: functional; details: route intraperitoneal; outline: as §1
[27] = Cmax in rat at 10 mg/kg, po; format: ADME, organism-based; design: dose 10 mg/kg, route oral; details: in vivo; outline: as §2
[28] = Protein binding in human plasma at pH 7.4 after 4 hrs; format: ADME, cell-free; details: read-out: PPB (converted)
[29] = AUC in rat at 10 mg/kg, po; format: ADME, organism-based; design: dose 10 mg/kg, route oral; details: plasma; outline: as §2
[30] = tested on: Trypanosoma brucei brucei; test: Antiparasitic activity against Trypanosoma brucei brucei STIB 795 infected in mouse assessed as parasitemia cure incidence at 50 mg/kg, ip qd for 4 days administered on 3rd day of infection; format: functional, organism-based; design: dose 50 mg/kg
CYP2C19 = CYP2C19 (Homo sapiens, UniProt P33261); test: Inhibition of human cytochrome P450 2C19; details: human
CYP1A2 = target: T1, CYP1A2 (Homo sapiens, UniProt P05177); test: Inhibition of human cytochrome P450 1A2; details: human
T1 sequence (P05177 whole entry): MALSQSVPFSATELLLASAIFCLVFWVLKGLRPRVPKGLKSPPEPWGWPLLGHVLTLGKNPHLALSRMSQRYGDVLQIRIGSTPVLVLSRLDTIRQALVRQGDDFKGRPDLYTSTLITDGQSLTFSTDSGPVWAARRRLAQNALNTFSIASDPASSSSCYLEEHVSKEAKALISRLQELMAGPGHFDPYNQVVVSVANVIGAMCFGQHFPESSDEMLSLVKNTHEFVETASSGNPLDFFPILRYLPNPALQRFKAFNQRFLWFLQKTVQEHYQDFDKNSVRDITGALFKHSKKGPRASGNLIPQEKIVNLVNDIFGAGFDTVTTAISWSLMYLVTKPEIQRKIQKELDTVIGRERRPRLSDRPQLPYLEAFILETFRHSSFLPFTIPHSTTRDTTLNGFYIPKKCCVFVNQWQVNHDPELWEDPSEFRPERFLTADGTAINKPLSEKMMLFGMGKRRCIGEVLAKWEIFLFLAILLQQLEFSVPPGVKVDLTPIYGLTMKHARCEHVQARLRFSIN

CYP2C9, sequence (P11712 whole entry): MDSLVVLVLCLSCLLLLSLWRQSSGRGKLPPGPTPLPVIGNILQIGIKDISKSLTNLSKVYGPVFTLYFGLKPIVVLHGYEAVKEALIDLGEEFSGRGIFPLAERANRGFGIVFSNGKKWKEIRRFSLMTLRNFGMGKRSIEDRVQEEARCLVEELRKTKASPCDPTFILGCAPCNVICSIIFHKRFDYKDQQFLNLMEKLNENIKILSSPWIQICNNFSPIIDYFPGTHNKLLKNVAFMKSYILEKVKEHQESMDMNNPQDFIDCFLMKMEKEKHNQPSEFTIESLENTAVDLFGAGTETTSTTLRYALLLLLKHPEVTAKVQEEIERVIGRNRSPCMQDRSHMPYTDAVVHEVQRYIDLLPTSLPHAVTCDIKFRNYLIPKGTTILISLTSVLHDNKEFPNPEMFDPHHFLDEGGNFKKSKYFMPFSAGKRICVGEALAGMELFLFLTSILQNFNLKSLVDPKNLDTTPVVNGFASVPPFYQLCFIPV
CYP2D6, sequence (P10635 whole entry): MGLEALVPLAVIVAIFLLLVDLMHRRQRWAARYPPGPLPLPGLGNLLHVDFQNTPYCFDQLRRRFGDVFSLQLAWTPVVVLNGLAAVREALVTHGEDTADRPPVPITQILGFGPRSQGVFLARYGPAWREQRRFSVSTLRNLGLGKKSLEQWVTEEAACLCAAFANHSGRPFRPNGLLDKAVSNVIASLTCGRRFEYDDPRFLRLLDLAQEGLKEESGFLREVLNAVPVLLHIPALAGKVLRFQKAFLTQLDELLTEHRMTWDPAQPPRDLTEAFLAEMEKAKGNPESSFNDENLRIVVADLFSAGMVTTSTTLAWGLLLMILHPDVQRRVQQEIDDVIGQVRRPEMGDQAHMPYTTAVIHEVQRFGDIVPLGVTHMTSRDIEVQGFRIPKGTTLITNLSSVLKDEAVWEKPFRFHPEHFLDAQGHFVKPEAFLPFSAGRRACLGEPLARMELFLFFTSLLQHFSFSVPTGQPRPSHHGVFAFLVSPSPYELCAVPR
CYP3A4, sequence (P08684 whole entry): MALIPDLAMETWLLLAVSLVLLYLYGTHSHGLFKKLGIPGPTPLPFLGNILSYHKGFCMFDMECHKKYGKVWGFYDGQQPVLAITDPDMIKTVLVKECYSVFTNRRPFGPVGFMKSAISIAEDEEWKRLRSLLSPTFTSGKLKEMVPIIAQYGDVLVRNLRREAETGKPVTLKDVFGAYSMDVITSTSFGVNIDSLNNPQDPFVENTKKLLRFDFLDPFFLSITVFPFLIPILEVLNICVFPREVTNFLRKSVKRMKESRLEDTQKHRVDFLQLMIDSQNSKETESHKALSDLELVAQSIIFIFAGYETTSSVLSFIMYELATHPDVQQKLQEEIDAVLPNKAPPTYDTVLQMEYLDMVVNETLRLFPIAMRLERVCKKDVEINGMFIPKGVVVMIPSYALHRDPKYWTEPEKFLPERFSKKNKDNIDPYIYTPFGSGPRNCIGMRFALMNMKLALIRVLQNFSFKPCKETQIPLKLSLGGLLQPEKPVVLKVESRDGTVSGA
CYP2C19, sequence (P33261 whole entry): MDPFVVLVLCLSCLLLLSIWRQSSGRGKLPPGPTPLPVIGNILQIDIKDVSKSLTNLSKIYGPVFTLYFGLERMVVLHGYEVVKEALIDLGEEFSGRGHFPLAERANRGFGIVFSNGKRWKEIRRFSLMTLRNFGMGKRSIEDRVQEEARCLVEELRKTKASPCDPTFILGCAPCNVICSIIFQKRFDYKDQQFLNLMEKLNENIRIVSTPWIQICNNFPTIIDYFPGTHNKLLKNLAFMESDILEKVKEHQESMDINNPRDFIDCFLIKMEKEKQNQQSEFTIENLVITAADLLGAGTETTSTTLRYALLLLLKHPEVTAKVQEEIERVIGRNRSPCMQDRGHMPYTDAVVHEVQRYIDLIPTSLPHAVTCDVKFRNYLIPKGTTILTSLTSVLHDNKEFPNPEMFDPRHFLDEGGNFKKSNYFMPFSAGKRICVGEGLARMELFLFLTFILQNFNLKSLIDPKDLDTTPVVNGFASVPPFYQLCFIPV

Row | Compound | IC50 (CYP2C9) [µM] | CLint scaled [6] [mL/min/kg] | CLint scaled [7] [mL/min/kg] | IC50 (CYP3A4) [µM] | CLint scaled [8] [mL/min/kg] | solubility kinetic [9] [µg/mL] | IC50 (CYP2D6) [µM] | IC50 [10] [µM] | fraction unbound at 4 h [11] | AUC [14] [ng·h/mL] | Cmax [17] [ng/mL] | CLint scaled [18] [mL/min/kg] | Kp (in vivo) | half-life [19] [h] | AUC [23] [ng·h/mL] | Cmax [25] [ng/mL] | fraction unbound at 4 h [28] | IC50 (CYP2C19) [µM] | IC50 (CYP1A2) [µM] | also measured
1 | N=C(N)c1ccc(OCCCCCOc2ccc(C(=N)N)cc2)cc1 [PENTAMIDINE] | – | – | – | – | – | – | – | – | – | – | – | – | – | – | – | – | – | – | – | Survival [1]: >40 days; Activity [2]: Active
2 | Cc1nc(N)c2ncn([C@@H]3O[C@H](CN(C)C/C=C\CN)[C@@H](O)[C@H]3O)c2n1 | > 5 | < 4.2 | < 11 | > 5 | < 4.2 | > 49 | > 5 | 0.0001 | 0.643 | 17900 | 660 | < 11 | 7.28 | 7.43 | 1300 | 36900 | 0.588 | > 5 | > 5 | AUC [3]: 681 ng·h/mL; t1/2 (Rattus norvegicus [4]): 3.17 h; Activity [5]: Active; Survival [12]: >30 days; half-life [13]: 1.53 h; Survival [15]: >40 days; bioavailability [16]: 2.1%; Activity [20]: Active; Papp at 4 h [21]: 0.22 ×10⁻⁶ cm/s; Tmax [22]: 0.25 h; Vdss (Rattus norvegicus [24]): 853 L/kg; Survival [26]: >40 days; Cmax [27]: 39 ng/mL; AUC [29]: 49 ng·h/mL; Activity [30]: Active
3 | CN(C/C=C\CN)C[C@H]1O[C@@H](n2cnc3c(N)nc(Cl)nc32)[C@H](O)[C@@H]1O | > 5 | < 4.2 | < 11 | > 5 | < 4.2 | > 51 | > 5 | 0.259 | 0.578 | 22100 | 110 | < 11 | 1.79 | 1.66 | 400 | 39000 | 0.61 | > 5 | > 5 | –
